Values after ≈ are worked out from the molar mass of the structure shown.
Experiments:
[1] = tested on: Escherichia coli; assay: Antibacterial activity against drug-resistant Escherichia coli after 24 hrs by INT dye based microdilution assay; format: functional
How it was run: (§1)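 Broth microdilution in tryptic soy broth. Overnight culture adjusted to 1×10^5 CFU/mL, giving 1.0×10^4 CFU per well. Compounds dissolved in 5% DMSO and tested at 0.001-1.0 mg/ml. Plates incubated 24 h at 37°C. INT (0.2 mg/mL) then added, with 30 min at 37°C. Duplicate, repeated three times.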

[2] = tested on: Penicillium ochrochloron; assay: Antifungal activity against Penicillium ochrochloron ATCC 9112 after 72 hrs by serial dilution assay; format: functional; conditions: ATCC 9112, 72 h
How it was run: (§2)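 Modified microdilution: fungal spores washed off malt agar with sterile 0.85% saline plus 0.1% Tween 80, adjusted to about 1.0×10^5 per 100 µL well. Compounds in 5% DMSO (0.001-1.0 mg/ml) in malt broth; 72 h at 28°C on rotary shaker (160 rpm). MIC is lowest concentration without visible growth under binocular microscope. Bifonazole and ketoconazole controls (1-3500 µg/mL); three independent experiments in duplicate.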

[3] = tested on: Aspergillus versicolor; assay: Antifungal activity against Aspergillus versicolor ATCC 11730 after 72 hrs by serial dilution assay; format: functional; conditions: ATCC 11730, 72 h; how it was run: as §2
[4] = tested on: Aspergillus niger; assay: Antifungal activity against Aspergillus niger ATCC 6275 after 72 hrs by serial dilution assay; format: functional; conditions: ATCC 6275, 72 h; how it was run: as §2
[5] = tested on: Micrococcus flavus; assay: Antibacterial activity against Micrococcus flavus ATCC 10240 after 24 hrs by INT dye based microdilution assay; format: functional; conditions: ATCC 10240, 24 h
How it was run: (§3)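 Broth microdilution in tryptic soy broth: overnight bacterial culture adjusted to 1×10^5 CFU/mL, 1.0×10^4 CFU per well; compounds dissolved in 5% DMSO, tested at 0.001-1.0 mg/ml; 24 h at 37°C. Streptomycin and ampicillin as positive controls, 5% DMSO as negative control; duplicate, repeated three times.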

[6] = tested on: Penicillium verrucosum; assay: Antifungal activity against Penicillium cyclopium var verucosum after 72 hrs by serial dilution assay; format: functional; how it was run: as §2
[7] = tested on: Salmonella typhimurium; assay: Antibacterial activity against Salmonella typhimurium ATCC 13311 after 24 hrs by INT dye based microdilution assay; format: functional, Salmonella enterica subsp. enterica serovar Typhimurium; conditions: Salmonella enterica, ATCC 13311, 24 h; how it was run: as §3
[8] = tested on: Pseudomonas aeruginosa; assay: Antibacterial activity against drug-resistant Pseudomonas aeruginosa after 24 hrs by INT dye based microdilution assay; format: functional; how it was run: as §1
[9] = tested on: Talaromyces funiculosus; assay: Antifungal activity against Penicillium funiculosum ATCC 36839 after 72 hrs by serial dilution assay; format: functional; conditions: ATCC 36839, 72 h; how it was run: as §2
[10] = tested on: Pseudomonas aeruginosa; assay: Antibacterial activity against Pseudomonas aeruginosa ATCC 27853 after 24 hrs by INT dye based microdilution assay; format: functional; conditions: ATCC 27853, 24 h; how it was run: as §3
[11] = tested on: Staphylococcus aureus; assay: Antibacterial activity against methicillin-resistant Staphylococcus aureus after 24 hrs by INT dye based microdilution assay; format: functional; how it was run: as §1
[12] = tested on: Escherichia coli; assay: Antibacterial activity against Escherichia coli ATCC 35210 after 24 hrs by INT dye based microdilution assay; format: functional; conditions: ATCC 35210, 24 h; how it was run: as §3
[13] = tested on: Enterobacter cloacae; assay: Antibacterial activity against Enterobacter cloacae after 24 hrs by INT dye based microdilution assay; format: functional; how it was run: as §3
[14] = tested on: Listeria monocytogenes; assay: Antibacterial activity against Listeria monocytogenes NCTC 7973 after 24 hrs by INT dye based microdilution assay; format: functional; conditions: NCTC 7973, 24 h; how it was run: as §3
[15] = tested on: Trichoderma viride; assay: Antifungal activity against Trichoderma viride IAM 5061 after 72 hrs by serial dilution assay; format: functional; conditions: IAM 5061, 72 h; how it was run: as §2
[16] = tested on: Aspergillus fumigatus; assay: Antifungal activity against Aspergillus fumigatus isolate 1022 after 72 hrs by serial dilution assay; format: functional; conditions: isolate 1022, 72 h; how it was run: as §2
[17] = tested on: Bacillus cereus; assay: Antibacterial activity against Bacillus cereus after 24 hrs by INT dye based microdilution assay; format: functional; how it was run: as §3
[18] = tested on: Aspergillus ochraceus; assay: Antifungal activity against Aspergillus ochraceus ATCC 12066 after 72 hrs by serial dilution assay; format: functional; conditions: ATCC 12066, 72 h; how it was run: as §2
[19] = tested on: Staphylococcus aureus; assay: Antibacterial activity against Staphylococcus aureus ATCC 6538 after 24 hrs by INT dye based microdilution assay; format: functional; conditions: ATCC 6538, 24 h; how it was run: as §3
[20] = tested on: Candida albicans; assay: Antifungal activity against Candida albicans after 72 hrs by serial dilution assay; format: functional; how it was run: as §2

SMILES | MIC [1] | MIC [2] | MIC [3] | MIC [4] | MIC [5] | MIC [6] | MIC [7] | MIC [8] | MIC [9] | MIC [10] | MIC [11] | MIC [12] | MIC [13] | MIC [14] | MIC [15] | MIC [16] | MIC [17] | MIC [18] | MIC [19] | MIC [20]
CN(C)c1ccc(/C=C2/S/C(=N/c3nnc(C45CC6CC(CC(C6)C4)C5)s3)NC2=O)cc1 | 0.0751 µM (≈ 0.035 µg/mL) | 150 µM (≈ 69.8 µg/mL) | 150 µM (≈ 69.8 µg/mL) | 150 µM (≈ 69.8 µg/mL) | 139 µM (≈ 64.8 µg/mL) | 0.301 µM (≈ 0.14 µg/mL) | 69.5 µM (≈ 32.4 µg/mL) | 150 µM (≈ 70.1 µg/mL) | 150 µM (≈ 69.8 µg/mL) | 69.5 µM (≈ 32.4 µg/mL) | 0.15 µM (≈ 0.0701 µg/mL) | 0.139 µM (≈ 0.0648 µg/mL) | 139 µM (≈ 64.8 µg/mL) | 69.5 µM (≈ 32.4 µg/mL) | 301 µM (≈ 140 µg/mL) | 301 µM (≈ 140 µg/mL) | 139 µM (≈ 64.8 µg/mL) | 150 µM (≈ 69.8 µg/mL) | 0.139 µM (≈ 0.0648 µg/mL) | –
COc1cc(/C=C2/S/C(=N/c3nnc(C45CC6CC(CC(C6)C4)C5)s3)NC2=O)ccc1O | – | 66 µM (≈ 30.9 µg/mL) | 33 µM (≈ 15.5 µg/mL) | 66 µM (≈ 30.9 µg/mL) | 134 µM (≈ 62.8 µg/mL) | – | 32 µM (≈ 15 µg/mL) | – | 66 µM (≈ 30.9 µg/mL) | 32 µM (≈ 15 µg/mL) | – | 0.134 µM (≈ 0.0628 µg/mL) | 32 µM (≈ 15 µg/mL) | 134 µM (≈ 62.8 µg/mL) | 17 µM (≈ 7.97 µg/mL) | 133 µM (≈ 62.3 µg/mL) | 32 µM (≈ 15 µg/mL) | 17 µM (≈ 7.97 µg/mL) | 0.032 µM (≈ 0.015 µg/mL) | 133 µM (≈ 62.3 µg/mL)
Cc1ccc(/C=C2/S/C(=N/c3nnc(C45CC6CC(CC(C6)C4)C5)s3)NC2=O)cc1 | 0.115 µM (≈ 0.0501 µg/mL) | 183 µM (≈ 79.9 µg/mL) | 183 µM (≈ 79.9 µg/mL) | 183 µM (≈ 79.9 µg/mL) | 115 µM (≈ 50 µg/mL) | 0.183 µM (≈ 0.0801 µg/mL) | 59.3 µM (≈ 25.9 µg/mL) | 115 µM (≈ 50.1 µg/mL) | 183 µM (≈ 79.9 µg/mL) | 115 µM (≈ 50 µg/mL) | 0.115 µM (≈ 0.0501 µg/mL) | 0.115 µM (≈ 0.05 µg/mL) | 115 µM (≈ 50 µg/mL) | 59.3 µM (≈ 25.9 µg/mL) | 367 µM (≈ 160 µg/mL) | 367 µM (≈ 160 µg/mL) | 115 µM (≈ 50 µg/mL) | 183 µM (≈ 79.9 µg/mL) | 0.115 µM (≈ 0.05 µg/mL) | –
O=C1N/C(=N\c2nnc(C34CC5CC(CC(C5)C3)C4)s2)S/C1=C/c1c(F)cccc1F | 0.393 µM (≈ 0.18 µg/mL) | 393 µM (≈ 180 µg/mL) | 393 µM (≈ 180 µg/mL) | 393 µM (≈ 180 µg/mL) | 43.6 µM (≈ 20 µg/mL) | 0.393 µM (≈ 0.18 µg/mL) | 43.6 µM (≈ 20 µg/mL) | 393 µM (≈ 180 µg/mL) | 393 µM (≈ 180 µg/mL) | 43.6 µM (≈ 20 µg/mL) | 0.393 µM (≈ 0.18 µg/mL) | 0.0436 µM (≈ 0.02 µg/mL) | 21.8 µM (≈ 10 µg/mL) | 21.8 µM (≈ 10 µg/mL) | 393 µM (≈ 180 µg/mL) | 393 µM (≈ 180 µg/mL) | 43.6 µM (≈ 20 µg/mL) | 393 µM (≈ 180 µg/mL) | 0.0436 µM (≈ 0.02 µg/mL) | –
O=C1N/C(=N\c2nnc(C34CC5CC(CC(C5)C3)C4)s2)S/C1=C/c1ccccc1 | 0.0236 µM (≈ 0.00997 µg/mL) | 47.5 µM (≈ 20.1 µg/mL) | 95 µM (≈ 40.1 µg/mL) | 95 µM (≈ 40.1 µg/mL) | 94.7 µM (≈ 40 µg/mL) | 0.095 µM (≈ 0.0401 µg/mL) | 23.6 µM (≈ 9.97 µg/mL) | 47.3 µM (≈ 20 µg/mL) | 47.5 µM (≈ 20.1 µg/mL) | 94.7 µM (≈ 40 µg/mL) | 0.0473 µM (≈ 0.02 µg/mL) | 0.0947 µM (≈ 0.04 µg/mL) | 94.7 µM (≈ 40 µg/mL) | 94.7 µM (≈ 40 µg/mL) | 47.5 µM (≈ 20.1 µg/mL) | 47.5 µM (≈ 20.1 µg/mL) | 94.7 µM (≈ 40 µg/mL) | 47.5 µM (≈ 20.1 µg/mL) | 0.0473 µM (≈ 0.02 µg/mL) | –
O=C1N/C(=N\c2nnc(C34CC5CC(CC(C5)C3)C4)s2)S/C1=C/c1c(Cl)cccc1Cl | 0.0305 µM (≈ 0.015 µg/mL) | 61 µM (≈ 30 µg/mL) | 61 µM (≈ 30 µg/mL) | 61 µM (≈ 30 µg/mL) | 40.7 µM (≈ 20 µg/mL) | 0.122 µM (≈ 0.06 µg/mL) | 40.7 µM (≈ 20 µg/mL) | 61.1 µM (≈ 30 µg/mL) | 61 µM (≈ 30 µg/mL) | 40.7 µM (≈ 20 µg/mL) | 0.0611 µM (≈ 0.03 µg/mL) | 0.0407 µM (≈ 0.02 µg/mL) | 21.4 µM (≈ 10.5 µg/mL) | 21.4 µM (≈ 10.5 µg/mL) | 122 µM (≈ 60 µg/mL) | 61 µM (≈ 30 µg/mL) | 40.7 µM (≈ 20 µg/mL) | 92 µM (≈ 45.2 µg/mL) | 0.0407 µM (≈ 0.02 µg/mL) | –
O=C1N/C(=N\c2nnc(C34CC5CC(CC(C5)C3)C4)s2)S/C1=C/c1ccc(F)cc1 | 0.295 µM (≈ 0.13 µg/mL) | 90.9 µM (≈ 40 µg/mL) | 90.9 µM (≈ 40 µg/mL) | 182 µM (≈ 80.2 µg/mL) | 295 µM (≈ 130 µg/mL) | 0.182 µM (≈ 0.0801 µg/mL) | 295 µM (≈ 130 µg/mL) | 295 µM (≈ 130 µg/mL) | 90.9 µM (≈ 40 µg/mL) | 295 µM (≈ 130 µg/mL) | 0.295 µM (≈ 0.13 µg/mL) | 0.295 µM (≈ 0.13 µg/mL) | 148 µM (≈ 65 µg/mL) | 295 µM (≈ 130 µg/mL) | 182 µM (≈ 80.2 µg/mL) | 90.9 µM (≈ 40 µg/mL) | 295 µM (≈ 130 µg/mL) | 90.9 µM (≈ 40 µg/mL) | 0.147 µM (≈ 0.065 µg/mL) | –

— ChEMBL document CHEMBL4229530, “5-Adamantan thiadiazole-based thiazolidinones as antimicrobial agents. Design, synthesis, molecular docking and evaluation” (2018)
